Experimental data taken from ChEMBL document CHEMBL4270630.
pEC50: −log10 of the molar value.

Legend:
Influenza A virus [1] = assay: Antiviral activity against Influenza A virus A/PR/8/34(H1N1) infected in MDCK cells assessed as reduction in virus-induced cytopathic effect after 3 days by microscopic method; assay type: functional, organism-based, A/Puerto Rico/8/1934(H1N1); details: Influenza A virus, A/Puerto Rico/8/1934(H1N1), MDCK, 72 h
In short: (§1)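 Semi-confluent MDCK cells were infected at an MOI of 0.0004 PFU/cell in Ultra-MDCK infection medium with 2 μg/mL TPCK-trypsin, together with compounds. After 3 days at 35 °C, CPE was scored by microscopy and confirmed by MTS formazan viability. EC50 is the concentration giving 50% inhibition of virus-induced CPE. Values are means of two to five independent tests.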

Influenza A virus [2] = assay: Antiviral activity against Influenza A virus A/PR/8/34(H1N1) infected in MDCK cells after 3 days by MTS assay; assay type: functional, organism-based, A/Puerto Rico/8/1934(H1N1); details: Influenza A virus, A/Puerto Rico/8/1934(H1N1), MDCK, 72 h; in short: as §1
Influenza A virus [3] = assay: Antiviral activity against Influenza A virus A/Virginia/ATCC3/2009(H1N1pdm) infected in MDCK cells assessed as reduction in virus-induced cytopathic effect after 3 days by microscopic method; assay type: functional, organism-based, Influenza A virus (A/Virginia/03/2009(H1N1)); details: 72 h; in short: as §1
Influenza A virus [4] = assay: Antiviral activity against Influenza A virus A/Virginia/ATCC3/2009(H1N1pdm) infected in MDCK cells after 3 days by MTS assay; assay type: functional, organism-based, Influenza A virus (A/Virginia/03/2009(H1N1)); details: 72 h; in short: as §1
H3N2 subtype [5] = assay: Antiviral activity against Influenza A virus A/HK/7/87(H3N2) infected in MDCK cells assessed as reduction in virus-induced cytopathic effect after 3 days by microscopic method; assay type: functional, organism-based; details: A/Hong Kong/7/1987(H3N2), 72 h; in short: as §1
H3N2 subtype [6] = assay: Antiviral activity against Influenza A virus A/HK/7/87(H3N2) infected in MDCK cells after 3 days by MTS assay; assay type: functional, organism-based; details: A/Hong Kong/7/1987(H3N2), 72 h; in short: as §1
Influenza B virus [7] = assay: Antiviral activity against Influenza B virus B/Ned/537/05 infected in MDCK cells assessed as reduction in virus-induced cytopathic effect after 3 days by microscopic method; assay type: functional, organism-based; details: B/Ned/537/05, MDCK, 72 h
In short: (§2)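 Semi-confluent MDCK cells were infected at an MOI of 0.0004 PFU/cell in Ultra-MDCK infection medium with 2 μg/mL TPCK-trypsin, together with compounds. After 3 days at 35 °C, CPE was scored by microscopy and confirmed by MTS formazan viability. Values are means of two to five independent tests.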

Influenza B virus [8] = assay: Antiviral activity against Influenza B virus B/Ned/537/05 infected in MDCK cells after 3 days by MTS assay; assay type: functional, organism-based; details: B/Ned/537/05, MDCK, 72 h; in short: as §2
MDCK = assay: Cytotoxicity against MDCK cells assessed as reduction in cell viability after 3 days by MTS assay; assay type: cell-based, Canis lupus familiaris; details: dog, mdck, 72 h
[9] = Cytotoxicity against MDCK cells assessed as alteration in cell morphology after 3 days by microscopic method; assay type: cell-based, Canis lupus familiaris; details: dog
In short: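 Mock-infected MDCK cells were treated with compounds in parallel with the antiviral assay, 3 days at 35 °C. MCC is the concentration causing minimal change in cell morphology by microscopy. CC50 is the 50% cytotoxic concentration by MTS formazan viability assay.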

Human coronavirus 229E [10] = assay: Antiviral activity against Human coronavirus 229E infected in HEL299 cells assessed as reduction in virus induced cytopathic effect after 5 days by microscopic method; assay type: functional, organism-based; details: HEL 299, 120 h
In short: (§3)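 Confluent HEL 299 cells in medium with 2% FCS were exposed to HCoV-229E (100 CCID50/well) together with compounds and held for 5 days at 35 °C. EC50 (CPE reduction) and MCC (minimal morphology change) were determined by microscopy. SI is MCC/EC50.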

[11] = Cytotoxicity against HEL299 cells assessed as changes in cell morphology after 5 days by microscopic method; assay type: cell-based, HEL 299; details: human; in short: as §3
Human coronavirus 229E [12] = assay: Antiviral activity against Human coronavirus 229E infected in human A549 cells assessed as reduction in virus RNA level after 3 days by qRT-PCR method; assay type: functional; details: A549, 72 h
In short: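 Confluent A549 cells were infected with HCoV-229E in 2% FCS medium with compounds present. The inoculum was removed at 1 h and compounds were kept on at 35 °C. Supernatants were harvested at day 3, lysed at 75 °C for 10 min, and viral genome copies counted by one-step qRT-PCR.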

[13] = Cytotoxicity against human A549 cells assessed as changes in cell morphology after 3 days by microscopic method; assay type: cell-based
In short: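 Mock-infected A549 cells were incubated with compounds for 3 days. MCC is the concentration causing minimal change in cell morphology by microscopy.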

## CCCCCCCCS(=O)(=O)N[C@H]1C(=O)N[C@@H]2Cc3ccc(c(Cl)c3)Oc3cc4cc(c3O)Oc3ccc(cc3Cl)[C@@H](O[C@@H]3O[C@H](CO)[C@@H](O)[C@H](O)[C@H]3NC(C)=O)[C@H]3NC(=O)[C@H](NC(O)[C@@H]4NC(=O)[C@@H](NC2=O)c2cc(O)cc(c2)Oc2cc1ccc2O)c1ccc(O)c(c1)-c1c(O)cc(O)cc1[C@H](C(=O)O)NC3=O (stereo partly specified)
Influenza A virus [1]
  pEC50: 5.72
Influenza A virus [2]
  pEC50: 5.60
Influenza A virus [3]
  pEC50: < 4.00
Influenza A virus [4]
  pEC50: < 4.00
H3N2 subtype [5]
  pEC50: 5.70
H3N2 subtype [6]
  pEC50: 5.62
Influenza B virus [7]
  pEC50: 5.40
Influenza B virus [8]
  pEC50: < 4.00
MDCK
  CC50: 14 µM
[9]
  MCC at 72 h: 20 µM
Human coronavirus 229E [10]
  pEC50: 5.27
[11]
  MCC at 120 h: ≥ 20 µM
Human coronavirus 229E [12]
  EC90: 5.7 µM
  EC99: 9.4 µM
[13]
  MCC at 72 h: > 50 µM

## CCCCSC1=C(SCCCC)C(=O)N(Cc2cn(C3C(=O)N[C@@H]4Cc5ccc(c(Cl)c5)Oc5cc6cc(c5O)Oc5ccc(cc5Cl)[C@@H](O[C@@H]5O[C@H](CO)[C@@H](O)[C@H](O)[C@H]5NC(C)=O)[C@H]5NC(=O)[C@H](NC(O)[C@@H]6NC(=O)[C@@H](NC4=O)c4cc(O)cc(c4)Oc4cc3ccc4O)c3ccc(O)c(c3)-c3c(O)cc(O)cc3[C@H](C(=O)O)NC5=O)nn2)C1=O (stereo partly specified)
Influenza A virus [1]
  pEC50: 5.68
Influenza A virus [2]
  pEC50: 5.49
Influenza A virus [3]
  pEC50: 5.01
Influenza A virus [4]
  pEC50: 5.13
H3N2 subtype [5]
  pEC50: < 4.00
H3N2 subtype [6]
  pEC50: 5.31
Influenza B virus [7]
  pEC50: 5.60
Influenza B virus [8]
  pEC50: 5.46
MDCK
  CC50: 28 µM
[9]
  MCC at 72 h: 20 µM
Human coronavirus 229E [10]
  pEC50: 5.27
[11]
  MCC at 120 h: ≥ 20 µM
Human coronavirus 229E [12]
  EC90: 5.9 µM
  EC99: 11 µM
[13]
  MCC at 72 h: > 50 µM

## CCCCSC1=C(SCCCC)C(=O)N([C@H]2C(=O)N[C@@H]3Cc4ccc(c(Cl)c4)Oc4cc5cc(c4O)Oc4ccc(cc4Cl)[C@@H](O[C@@H]4O[C@H](CO)[C@@H](O)[C@H](O)[C@H]4NC(C)=O)[C@H]4NC(=O)[C@H](NC(O)[C@@H]5NC(=O)[C@@H](NC3=O)c3cc(O)cc(c3)Oc3cc2ccc3O)c2ccc(O)c(c2)-c2c(O)cc(O)cc2[C@H](C(=O)O)NC4=O)C1=O (stereo partly specified)
Influenza A virus [1]
  pEC50: < 4.00
Influenza A virus [2]
  pEC50: < 4.00
Influenza A virus [3]
  pEC50: 5.54
Influenza A virus [4]
  pEC50: 5.59
H3N2 subtype [5]
  pEC50: < 4.00
H3N2 subtype [6]
  pEC50: < 4.00
Influenza B virus [7]
  pEC50: < 4.00
Influenza B virus [8]
  pEC50: < 4.00
MDCK
  CC50: 8.6 µM
[9]
  MCC at 72 h: 4 µM
Human coronavirus 229E [10]
  pEC50: 5.27
[11]
  MCC at 120 h: ≥ 20 µM
Human coronavirus 229E [12]
  EC90: 4.1 µM
  EC99: 10 µM
[13]
  MCC at 72 h: 50 µM

## CC(=O)N[C@H]1[C@H](O[C@@H]2c3ccc(c(Cl)c3)Oc3cc4cc(c3O)Oc3ccc(cc3Cl)C[C@H]3NC(=O)[C@H](NS(=O)(=O)c5cccc6c(N(C)C)cccc56)c5ccc(O)c(c5)Oc5cc(O)cc(c5)[C@H](NC3=O)C(=O)N[C@H]4C(O)N[C@H]3C(=O)N[C@H]2C(=O)N[C@@H](C(=O)O)c2cc(O)cc(O)c2-c2cc3ccc2O)O[C@H](CO)[C@@H](O)[C@@H]1O (stereo partly specified)
Influenza A virus [1]
  pEC50: 5.31
Influenza A virus [2]
  pEC50: 5.15
Influenza A virus [3]
  pEC50: 5.20
Influenza A virus [4]
  pEC50: 5.23
H3N2 subtype [5]
  pEC50: 5.08
H3N2 subtype [6]
  pEC50: 5.64
Influenza B virus [7]
  pEC50: 5.17
Influenza B virus [8]
  pEC50: 5.28
MDCK
  CC50: 52 µM
[9]
  MCC at 72 h: 20 µM
Human coronavirus 229E [10]
  pEC50: < 4.00
[11]
  MCC at 120 h: ≥ 4 µM

## CC(=O)Nc1ccc(S(=O)(=O)N[C@H]2C(=O)N[C@@H]3Cc4ccc(c(Cl)c4)Oc4cc5cc(c4O)Oc4ccc(cc4Cl)[C@@H](O[C@@H]4O[C@H](CO)[C@@H](O)[C@H](O)[C@H]4NC(C)=O)[C@H]4NC(=O)[C@H](NC(O)[C@@H]5NC(=O)[C@@H](NC3=O)c3cc(O)cc(c3)Oc3cc2ccc3O)c2ccc(O)c(c2)-c2c(O)cc(O)cc2[C@H](C(=O)O)NC4=O)cc1 (stereo partly specified)
Influenza A virus [1]
  pEC50: < 4.00
Influenza A virus [2]
  pEC50: < 4.00
Influenza A virus [3]
  pEC50: < 4.00
Influenza A virus [4]
  pEC50: < 4.00
H3N2 subtype [5]
  pEC50: < 4.00
H3N2 subtype [6]
  pEC50: < 4.00
Influenza B virus [7]
  pEC50: < 4.00
Influenza B virus [8]
  pEC50: 4.33
MDCK
  CC50: 60 µM
[9]
  MCC at 72 h: 100 µM
Human coronavirus 229E [10]
  pEC50: < 4.00
[11]
  MCC at 120 h: ≥ 20 µM

## O=C(N/C(=C\c1ccccc1)C(=O)N1CCC(O)(c2ccc(Br)cc2)CC1)c1ccccc1
Human coronavirus 229E [12]
  EC90: 11 µM
  EC99: 15 µM
[13]
  MCC at 72 h: ≥ 50 µM

## CCCCOCc1cn(CCOCCOCCOCCOCc2cn([C@H]3C(=O)N[C@@H]4Cc5ccc(c(Cl)c5)Oc5cc6cc(c5O)Oc5ccc(cc5Cl)[C@@H](O[C@@H]5O[C@H](CO)[C@@H](O)[C@H](O)[C@H]5NC(C)=O)[C@H]5NC(=O)[C@H](NC(O)[C@@H]6NC(=O)[C@@H](NC4=O)c4cc(O)cc(c4)Oc4cc3ccc4O)c3ccc(O)c(c3)-c3c(O)cc(O)cc3[C@H](C(=O)O)NC5=O)nn2)nn1 (stereo partly specified)
Influenza A virus [1]
  pEC50: < 4.00
Influenza A virus [2]
  pEC50: 4.29
Influenza A virus [3]
  pEC50: < 4.00
Influenza A virus [4]
  pEC50: 4.33
H3N2 subtype [5]
  pEC50: < 4.00
H3N2 subtype [6]
  pEC50: 4.51
Influenza B virus [7]
  pEC50: < 4.00
Influenza B virus [8]
  pEC50: 4.55
MDCK
  CC50: > 100 µM
[9]
  MCC at 72 h: 100 µM
Human coronavirus 229E [10]
  pEC50: ≤ 4.00
[11]
  MCC at 120 h: ≥ 100 µM

## CC(=O)N[C@H]1[C@H](O[C@@H]2c3ccc(c(Cl)c3)Oc3cc4cc(c3O)Oc3ccc(cc3Cl)C[C@H]3NC(=O)[C@H](NS(=O)(=O)c5ccc(-c6ccccc6)cc5)c5ccc(O)c(c5)Oc5cc(O)cc(c5)[C@H](NC3=O)C(=O)N[C@H]4C(O)N[C@H]3C(=O)N[C@H]2C(=O)N[C@@H](C(=O)O)c2cc(O)cc(O)c2-c2cc3ccc2O)O[C@H](CO)[C@@H](O)[C@@H]1O (stereo partly specified)
Influenza A virus [1]
  pEC50: 5.74
Influenza A virus [2]
  pEC50: 5.77
Influenza A virus [3]
  pEC50: 5.70
Influenza A virus [4]
  pEC50: 5.70
H3N2 subtype [5]
  pEC50: 5.82
H3N2 subtype [6]
  pEC50: 5.80
Influenza B virus [7]
  pEC50: 5.74
Influenza B virus [8]
  pEC50: 5.62
MDCK
  CC50: 15 µM
[9]
  MCC at 72 h: 11 µM
Human coronavirus 229E [10]
  pEC50: < 4.00
[11]
  MCC at 120 h: 4 µM
